Source: the array DNA melting data of Ke et al. (doi:10.1101/2024.01.08.574731)

Assays:
[1] = folding enthalpy; higher = less favourable; fluorescence melt of hairpins on a sequencing array, two-state fit; details: sodium 0.088 M
In short: (§1)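 Melting temperature and folding enthalpy were derived from bootstrapped two-state fits. The fitted temperatures were raised by 9.35 °C to agree with UV melts, and four replicates were combined by inverse variance. The underlying data were Cy3 fluorescence images of library hairpins, with annealed Cy3 and quencher oligos, on a sequenced MiSeq flow cell in 50 mM Na-HEPES pH 8.0, 25 mM NaCl, taken in 2.5 °C steps up to 60 °C, normalised to pre-quench Cy3 and to control constructs.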

[2] = melting temperature; fluorescence melt of hairpins on a sequencing array, two-state fit, raised by 9.35 °C to match UV melts; details: sodium 0.088 M
In short: as §1

GGTTGTGGAAACACGACC (((.(((....))).)))
folding enthalpy [1]: -43.2 kcal/mol
Tm [2]: 54.5 °C

GATCGCTTCCGCGATC ((((((....))))))
folding enthalpy [1]: -36 kcal/mol
Tm [2]: 67.2 °C

GCTACGCGAAAGCGGTGC ((..(((....)))..))
folding enthalpy [1]: -16 kcal/mol
Tm [2]: 56 °C

GATCTGATCACAGATC ((((((....))))))
folding enthalpy [1]: -36.8 kcal/mol
Tm [2]: 50.4 °C

GATCATCCAAATGATC ((((((....))))))
folding enthalpy [1]: -36.9 kcal/mol
Tm [2]: 46.3 °C

CTGCGGAAACGCAG (((((....)))))
folding enthalpy [1]: -31.6 kcal/mol
Tm [2]: 61.8 °C

GCTTCCGAAAGGATTAGC ((((((....)))..)))
folding enthalpy [1]: -23.2 kcal/mol
Tm [2]: 38.3 °C

GCACAGCGAAAGCTATGC (((.(((....))).)))
folding enthalpy [1]: -40.8 kcal/mol
Tm [2]: 49.5 °C

GCGTCGCTACGC ((((....))))
folding enthalpy [1]: -13.7 kcal/mol
Tm [2]: 55.2 °C

GCGGGCGGCCGC ((((....))))
folding enthalpy [1]: -42 kcal/mol
Tm [2]: 59.1 °C

GAGGTAGGAAACTATCTC (((.(((....))).)))
folding enthalpy [1]: -26.6 kcal/mol
Tm [2]: 38.7 °C

GCGTGTAGACGC ((((....))))
folding enthalpy [1]: -21.4 kcal/mol
Tm [2]: 58.5 °C

GTGGGTGGAAACGCTCAC (((.(.(....).).)))
folding enthalpy [1]: -33 kcal/mol
Tm [2]: 40.6 °C

GTTGTGGGAAACCGTAAC (((..((....))..)))
folding enthalpy [1]: -13 kcal/mol
Tm [2]: 29.2 °C

GCATGATCGAAAGATTGC (((..(((....))))))
folding enthalpy [1]: -19.9 kcal/mol
Tm [2]: 32.6 °C

GCAATCGAAAGATTTTGC ((((((....)))..)))
folding enthalpy [1]: -14.8 kcal/mol
Tm [2]: 28.8 °C

GACCTGGGAAACCAGGCC (.(((((....))))).)
folding enthalpy [1]: -12.7 kcal/mol
Tm [2]: 46.4 °C

GCACTTCCGAAAGGATGC (((..(((....))))))
folding enthalpy [1]: -17.7 kcal/mol
Tm [2]: 37.9 °C

GAGACAGGAAACTGTTTC ((.((((....)))).))
folding enthalpy [1]: -29.1 kcal/mol
Tm [2]: 37.9 °C

GCAAGGCGAAAGCATAGC ((.(.((....)).).))
folding enthalpy [1]: -14.8 kcal/mol
Tm [2]: 39.6 °C

GATCATAAGGATGATC ((((((....))))))
folding enthalpy [1]: -32.5 kcal/mol
Tm [2]: 45.3 °C

GCGCTGGGAAACTGGCGC ((((..(....)..))))
folding enthalpy [1]: -49.8 kcal/mol
Tm [2]: 57.3 °C

GTCACCGAAAGGTTTGAC ((((((....)))..)))
folding enthalpy [1]: -15.6 kcal/mol
Tm [2]: 37.4 °C

GATCATCGTAATGATC ((((((....))))))
folding enthalpy [1]: -39.5 kcal/mol
Tm [2]: 48.5 °C

GCAGCCGAAAGGCCATGC ((((((....)))..)))
folding enthalpy [1]: -13.9 kcal/mol
Tm [2]: 40.3 °C

GACTCGGGAAACCGAACC (..((((....))))..)
folding enthalpy [1]: -9.35 kcal/mol
Tm [2]: 22.6 °C

GAAGCCGGAAACGGCTCC (.(((((....))))).)
folding enthalpy [1]: -9.15 kcal/mol
Tm [2]: 46.8 °C

GCAGAGCGAAAGCGCCGC ((.(.((....)).).))
folding enthalpy [1]: -28.2 kcal/mol
Tm [2]: 64 °C

GATACTGAAAAGTATC ((((((....))))))
folding enthalpy [1]: -40.9 kcal/mol
Tm [2]: 48.5 °C

GCCCGACGAAAGTCGGC (((.(((....))))))
folding enthalpy [1]: -8.71 kcal/mol
Tm [2]: 61.4 °C

GGGGTCGGAAACGGCCCC ((((.((....)).))))
folding enthalpy [1]: -31.7 kcal/mol
Tm [2]: 67.9 °C

GTTCGCGAAAGCGGGAAC ((((((....)))..)))
folding enthalpy [1]: -11.8 kcal/mol
Tm [2]: 40.7 °C

GAGGGAGGAAACTCCCCC (.(((((....))))).)
folding enthalpy [1]: -10.5 kcal/mol
Tm [2]: 41.9 °C

GGCACCGGAAACGGCGCC (((.(((....))).)))
folding enthalpy [1]: -52.6 kcal/mol
Tm [2]: 61.2 °C

GCCCACCGAAAGGTTGGC (((.(((....))).)))
folding enthalpy [1]: -42.5 kcal/mol
Tm [2]: 55.3 °C

GTCTAGGCGAAAGCCGAC (((..(((....))))))
folding enthalpy [1]: -10.8 kcal/mol
Tm [2]: 44.5 °C

GATCACCCTGGTGATC ((((((....))))))
folding enthalpy [1]: -41.1 kcal/mol
Tm [2]: 64.1 °C

GCATTGGGAAACTAGTGC (((.(.(....).).)))
folding enthalpy [1]: -19.5 kcal/mol
Tm [2]: 29.8 °C

GCACGTCCGAAAGGATGC (((..(((....))))))
folding enthalpy [1]: -11.9 kcal/mol
Tm [2]: 36.8 °C

GCGATAGGAAACTGTCGC ((((.((....)).))))
folding enthalpy [1]: -50.7 kcal/mol
Tm [2]: 54.5 °C

GCCAATACGAAAGTAGGC (((..(((....))))))
folding enthalpy [1]: -25.6 kcal/mol
Tm [2]: 44.2 °C

GCCACTGGAAACAGCAGC ((..(((....)))..))
folding enthalpy [1]: -11.8 kcal/mol
Tm [2]: 25.5 °C

GAACCCGAAAGGGTCTTC ((((((....)))..)))
folding enthalpy [1]: -22.8 kcal/mol
Tm [2]: 61.9 °C

GCTACTCGAAAGAGAGC (((.(((....))))))
folding enthalpy [1]: -25.4 kcal/mol
Tm [2]: 44.8 °C

GGGACCGAAAGGTTGCCC ((((((....)))..)))
folding enthalpy [1]: -14.5 kcal/mol
Tm [2]: 37.6 °C

GTTGCCCCGAAAGGGAAC (((..(((....))))))
folding enthalpy [1]: -14.2 kcal/mol
Tm [2]: 39.2 °C

GACTAGCGAAAGCTGGTC (((.(((....))).)))
folding enthalpy [1]: -34.1 kcal/mol
Tm [2]: 61 °C

GCTCGGCGAAAGCATAGC (((..((....))..)))
folding enthalpy [1]: -12.3 kcal/mol
Tm [2]: 44 °C

GCCTTTGGAAACAAAAGC ((.((((....)))).))
folding enthalpy [1]: -12.2 kcal/mol
Tm [2]: 29.3 °C

CGGGCGGAAACGCAGCCG ((((((....)))..)))
folding enthalpy [1]: -19.5 kcal/mol
Tm [2]: 50.2 °C

GAGAGCGAAAGCTACCTC ((((((....)))..)))
folding enthalpy [1]: -10.4 kcal/mol
Tm [2]: 30.1 °C

GCAATTCCGAAAGGATGC (((..(((....))))))
folding enthalpy [1]: -21.5 kcal/mol
Tm [2]: 38 °C

GAGTACGGAAACGTATTC ((.((((....)))).))
folding enthalpy [1]: -24.4 kcal/mol
Tm [2]: 41.6 °C

GTTGCCCGAAAGGGTAAC (((.(((....))).)))
folding enthalpy [1]: -31.6 kcal/mol
Tm [2]: 60.9 °C

TCGAGGAAACTCGA (((((....)))))
folding enthalpy [1]: -18.8 kcal/mol
Tm [2]: 48 °C

GATCTAGGTATAGATC ((((((....))))))
folding enthalpy [1]: -34.7 kcal/mol
Tm [2]: 47.5 °C

GTCTCCGAAAGGACTGAC ((((((....)))..)))
folding enthalpy [1]: -14.6 kcal/mol
Tm [2]: 34.4 °C

GTGTATCGAAAGATGCAC (((.(((....))).)))
folding enthalpy [1]: -41.9 kcal/mol
Tm [2]: 53.6 °C

GTGTTGTCGAAAGACCAC (((..(((....))))))
folding enthalpy [1]: -21.6 kcal/mol
Tm [2]: 42.4 °C

GGGTCCCGAAAGGGCCC (((.(((....))))))
folding enthalpy [1]: -29.5 kcal/mol
Tm [2]: 68 °C

TCACGGAAACGTGA (((((....)))))
folding enthalpy [1]: -19.9 kcal/mol
Tm [2]: 50.9 °C

GCTATGCGAAAGCCTAGC ((((.((....)).))))
folding enthalpy [1]: -28.8 kcal/mol
Tm [2]: 52.4 °C

GGACACCGAAAGGTTCC (((.(((....))))))
folding enthalpy [1]: -25.6 kcal/mol
Tm [2]: 48.6 °C

GATCTCCAAGAGATC ((((((...))))))
folding enthalpy [1]: -30.2 kcal/mol
Tm [2]: 49.8 °C

GCGAAGCGAAAGCTTAGC ((.((((....)))).))
folding enthalpy [1]: -16.1 kcal/mol
Tm [2]: 56 °C

GGTGCCGAAAGGCCCACC ((((((....)))..)))
folding enthalpy [1]: -11.4 kcal/mol
Tm [2]: 50.6 °C

GTCTGCCCGAAAGGGGAC (((..(((....))))))
folding enthalpy [1]: -10.9 kcal/mol
Tm [2]: 34.8 °C

GGGGTTGGAAACAGCCCC ((((.((....)).))))
folding enthalpy [1]: -44.7 kcal/mol
Tm [2]: 57.9 °C

GGATAGGCGAAAGCCTCC (((..(((....))))))
folding enthalpy [1]: -10.2 kcal/mol
Tm [2]: 36.6 °C

AAGCGGAAACGCTT (((((....)))))
folding enthalpy [1]: -17.5 kcal/mol
Tm [2]: 57.3 °C

GATCCAGTATTGGATC ((((((....))))))
folding enthalpy [1]: -41.8 kcal/mol
Tm [2]: 57.4 °C

GATCTCTATCGAGATC ((((((....))))))
folding enthalpy [1]: -39.4 kcal/mol
Tm [2]: 51.1 °C

GCAATTACGAAAGTATGC (((..(((....))))))
folding enthalpy [1]: -20.3 kcal/mol
Tm [2]: 31.1 °C

GCTGTTGGAAACAACAGC (((((((....)))))))
folding enthalpy [1]: -44.5 kcal/mol
Tm [2]: 67.1 °C

GCCAACGGAAACATTGGC (((((.(....).)))))
folding enthalpy [1]: -31.9 kcal/mol
Tm [2]: 44.1 °C

GCGTCCACACGC ((((....))))
folding enthalpy [1]: -27.1 kcal/mol
Tm [2]: 52.4 °C

GCTACCGAAAGGTTTAGC ((((((....)))..)))
folding enthalpy [1]: -17.6 kcal/mol
Tm [2]: 38.5 °C

GCGCGAGGAAACCCACGC (((.(.(....).).)))
folding enthalpy [1]: -20.3 kcal/mol
Tm [2]: 40 °C

GTCCACCGAAAGGTCGAC (((.(((....))).)))
folding enthalpy [1]: -27.2 kcal/mol
Tm [2]: 44 °C

GCCAGTGGAAACACCGGC (((.(((....))).)))
folding enthalpy [1]: -37.1 kcal/mol
Tm [2]: 49.6 °C

GTGTGAGGAAACTTACAC ((((.((....)).))))
folding enthalpy [1]: -37.6 kcal/mol
Tm [2]: 43.9 °C

GTGCTAGGAAACTAGCGC (.(((((....))))).)
folding enthalpy [1]: -39.6 kcal/mol
Tm [2]: 53.5 °C

GTTTTCGGAAACGAAGAC ((.((((....)))).))
folding enthalpy [1]: -28.8 kcal/mol
Tm [2]: 42.5 °C

GGTGTTGGAAACGACACC (((((.(....).)))))
folding enthalpy [1]: -50.3 kcal/mol
Tm [2]: 54.3 °C

GACTGGGGAAACTCGGTC (((.(.(....).).)))
folding enthalpy [1]: -21.3 kcal/mol
Tm [2]: 38.5 °C

GCTCACGAAAGTGTAGC ((((((....))).)))
folding enthalpy [1]: -24.6 kcal/mol
Tm [2]: 51.5 °C

GCGGATGACCGC ((((....))))
folding enthalpy [1]: -21.6 kcal/mol
Tm [2]: 54.8 °C

GCTCATCCGAAAGGAAGC (((..(((....))))))
folding enthalpy [1]: -11.2 kcal/mol
Tm [2]: 29.8 °C

GACCGTGGAAACACGATC ((.((((....)))).))
folding enthalpy [1]: -19.1 kcal/mol
Tm [2]: 43.1 °C

GGGGACGGAAACGTCTCC ((.((((....)))).))
folding enthalpy [1]: -27.5 kcal/mol
Tm [2]: 57.2 °C

GATGAGGGAAACCTTGTC ((..(((....)))..))
folding enthalpy [1]: -15.3 kcal/mol
Tm [2]: 28.1 °C

GTGGGTGGAAACACTCGC (.(.(((....))).).)
folding enthalpy [1]: -24.7 kcal/mol
Tm [2]: 42 °C
